Each structure is given as a SMILES string. Hit rate of the full screen: of about 330,000 compounds, about 1,100 (0.33%) were called active. For the sample, actives were picked, then their nearest neighbours and some compounds at random. Values without a mark were called inactive.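 The calls were made as follows: active = at 10 µM dose, activation of 40% or more, normalized to positive control; inactive = the rest.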

The assay is described as follows: PERK-eIF2a-CHOP pathway stimulators – cell-based, CHO-CHOP luciferase reporter, luminescence, uHTS, primary screen (AID 449763).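 Also: 100% = tunicamycin at 10 µg/mL and 0% = DMSO alone.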 The conditions noted are these: UPR activation, at 10 µM, hits give high values, percent of tunicamycin response over DMSO baseline. An outline of the steps:
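System: CHO-CHOP luciferase reporter cell line | Buffer or medium: F12 medium containing 10% fetal bovine serum | Doses: One dose, 10 µM in 0.5% DMSO | Times: 6 h compound exposure at 37 °C after overnight seeding | Signal: Luciferase luminescence | Read-out: % activation vs tunicamycin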
As to `CC1=CC(C)(C)Nc2ccc(OC(=O)CN3C(=O)C4CCCCC4C3=O)cc21` (stereo not given), the activation is 67.7% (active).

For the molecule `CCCCOc1ccc(C(=O)N/C(=C/C=C/c2ccccc2)C(=O)N2CCOCC2)cc1`, the activation was 5.27%.

Turning to `CCCc1nn(C)c2c(=O)[nH]c(-c3cc(S(N)(=O)=O)ccc3OCC)nc12`, the activation is 0.336%.

`O=C(NCCCO)/C(=C\C=C\c1ccccc1)NC(=O)c1ccccc1Cl`: the activation is 0.299%.

Take `COc1ccc(CN2CN(C(C)C)CSC2=S)cc1`: the activation was 0.456%.

For `CCc1ccccc1NC(=O)[C@@H]1CCC(=O)N1C1OC(=O)c2c1ccc(OC)c2OC` (stereo not given in full), the activation was -1.13%.

Consider `CCn1c(/C=C/c2ccc([N+](=O)[O-])o2)nc2ccccc2c1=O`, for which the activation is 71.3% (active).

As for `COCc1ccc(C(=O)N2CCc3c([nH]c4ccccc34)C2c2ccccn2)s1` (stereo not given), the activation is -0.769%.

As for `CCc1nn(-c2cc(Oc3cccc4ccccc34)nc(-c3ccccc3)n2)c(N)c1C#N`, the activation was 56.7% (active).

With `CCOC(=O)Nc1sc(C(=O)N(C)C)c(C)c1C(=O)OCC`, the activation is -4.31%.

Regarding `Cc1ccc(C(=O)Cc2nnc(C)s2)cc1`, the activation was 1.29%.

Turning to `CCOCCc1nn2c(=O)cc(CSCC(=O)Nc3cccc(C)c3C)nc2s1`, the activation is -1.45%.

On to `Cc1cccc(C)c1NC(=O)C(Cl)C(=O)c1ccccc1` (stereo not given), for which the activation is 52.9% (active).

For `COc1ccccc1C(=O)NCc1nnc(SC(C)C(=O)Nc2nccs2)n1C` (stereo not given), the activation is -1.66%.

In the case of `CC(=O)c1ccc(NC(=O)c2ccc(-n3cncn3)c([N+](=O)[O-])c2)cc1`, the activation is 2.02%.

For `CC(C)CNC(=S)NNC(=O)c1ccccc1OC(F)F`, the activation was -0.805%.

`Cc1ccc(C2NC(=S)NC3=C2N2CCC3CC2)cc1` (stereo not given): the activation was -2.03%.

In the case of `COC(=O)C1CCN(C(=O)COC(=O)c2cc(S(=O)(=O)N3CCOCC3)ccc2C)CC1`, the activation was 0.025%.

For the molecule `Oc1c(CN2CCCC2)cc(COCc2ccccc2)c2cccnc12`, the activation was 37.6%.

On to `C=CS(=O)c1sc(Cl)c(N2CCOCC2)c1[N+](=O)[O-]` (stereo not given), for which the activation was 97.2% (active).

As for `COc1ccc(OC)c(S(=O)(=O)n2c([N+](=O)[O-])cnc2C)c1`, the activation is -0.979%.

Consider `O=C(CC(NCCN1CCOCC1)C(=O)O)Nc1cccc(Cl)c1` (stereo not given), for which the activation was -1.8%.

`O=C1C(=O)N(CC2COc3ccccc3O2)c2ccccc21` (stereo not given): the activation is 2.24%.

Regarding `CC(C)[C@H](NC(=O)N1c2ccccc2NC(=O)[C@@H]1C(C)C)C(=O)N[C@H](C(=O)O)c1ccccc1`, the activation was -2.11%.

For `O=C(CSc1nnc(SCc2ccc(F)cc2)s1)Nc1ccc(C(=O)O)cc1`, the activation was -2.09%.
